Experimental data taken from ChEMBL document CHEMBL1146496, “Expanding the strategies in natural product studies of marine-derived fungi: a chemical investigation of penicillium obtained from deep water sediment” (J Nat Prod, 2004).
Values after ≈ are worked out from the molar mass of the structure shown.

Assays:
[1] = tested on: L1210; test: Cytotoxicity against mouse L1210 cells assessed as zone units at 8.0 mg/mL by disk diffusion soft agar colony formation assay; type: functional
Procedure, shortened: (§1)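 Soft agar colony formation with disk diffusion. Sample dissolved in 250 µL DMSO; a 15 µL aliquot at the stated concentration is spotted on a cellulose disk laid on agar containing the cells. After incubation, the zone of colony inhibition is measured in zone units (200 zu = 6 mm). Activity is defined as ≥300 zu.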

[2] = Cytotoxicity against human H116 cells assessed as zone units at 8.0 mg/mL by disk diffusion soft agar colony formation assay; type: functional; procedure, shortened: as §1
[3] = tested on: MC-38; test: Cytotoxicity against mouse C38 cells assessed as zone units at 8.0 mg/mL by disk diffusion soft agar colony formation assay; type: functional; procedure, shortened: as §1
[4] = tested on: MDA-MB-435; test: Cytotoxicity against human MDA-MB-435 after 48 hrs by SRB assay; type: functional, cell-based; conditions: MDA-MB-435, 48 h
Procedure, shortened: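 MDA-MB-435 cells plated and left to attach and grow 24 h, then exposed to compound or ethanol vehicle for 48 h. Cells fixed with 10% trichloroacetic acid, stained with 0.4% sulforhodamine B, absorbance read at 560 nm. Full dose–response in triplicate; IC50 (50% proliferation inhibition) taken from the linear portion of the log-dose–response curve.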

[5] = Cytotoxicity against mouse CFU-GM cells assessed as zone units at 8.0 mg/mL by disk diffusion soft agar colony formation assay; type: cell-based; procedure, shortened: as §1
[6] = Cytotoxicity against human H125 cells assessed as zone units at 8.0 mg/mL by disk diffusion soft agar colony formation assay; type: functional; procedure, shortened: as §1
[7] = Cytotoxicity against human H116 cells assessed as zone units at 6.0 mg/mL by disk diffusion soft agar colony formation assay; type: functional; procedure, shortened: as §1
[8] = Cytotoxicity against mouse CFU-GM cells assessed as zone units at 6.0 mg/mL by disk diffusion soft agar colony formation assay; type: cell-based; procedure, shortened: as §1
[9] = Cytotoxicity against human H125 cells assessed as zone units at 6.0 mg/mL by disk diffusion soft agar colony formation assay; type: functional; procedure, shortened: as §1
[10] = tested on: MC-38; test: Cytotoxicity against mouse C38 cells assessed as zone units at 6.0 mg/mL by disk diffusion soft agar colony formation assay; type: functional; procedure, shortened: as §1
[11] = tested on: L1210; test: Cytotoxicity against mouse L1210 cells assessed as zone units at 6.0 mg/mL by disk diffusion soft agar colony formation assay; type: functional; procedure, shortened: as §1
[12] = Cytotoxicity against human H125 cells assessed as zone units at 4.0 mg/mL by disk diffusion soft agar colony formation assay; type: functional; procedure, shortened: as §1
[13] = tested on: MC-38; test: Cytotoxicity against mouse C38 cells assessed as zone units at 4.0 mg/mL by disk diffusion soft agar colony formation assay; type: functional; procedure, shortened: as §1
[14] = Cytotoxicity against mouse CFU-GM cells assessed as zone units at 4.0 mg/mL by disk diffusion soft agar colony formation assay; type: cell-based; procedure, shortened: as §1
[15] = Cytotoxicity against human H116 cells assessed as zone units at 4.0 mg/mL by disk diffusion soft agar colony formation assay; type: functional; procedure, shortened: as §1
[16] = tested on: CCRF-CEM; test: Cytotoxicity against human CEM cells assessed as zone units at 4.0 mg/mL by disk diffusion soft agar colony formation assay; type: functional; procedure, shortened: as §1
[17] = tested on: L1210; test: Cytotoxicity against mouse L1210 cells assessed as zone units at 4.0 mg/mL by disk diffusion soft agar colony formation assay; type: functional; procedure, shortened: as §1
[18] = Cytotoxicity against human H125 cells assessed as zone units at 11.6 mg/mL by disk diffusion soft agar colony formation assay; type: functional; procedure, shortened: as §1
[19] = tested on: L1210; test: Cytotoxicity against mouse L1210 cells assessed as zone units at 11.6 mg/mL by disk diffusion soft agar colony formation assay; type: functional; procedure, shortened: as §1
[20] = tested on: CCRF-CEM; test: Cytotoxicity against human CEM cells assessed as zone units at 11.6 mg/mL by disk diffusion soft agar colony formation assay; type: functional; procedure, shortened: as §1
[21] = Cytotoxicity against mouse CFU-GM cells assessed as zone units at 11.6 mg/mL by disk diffusion soft agar colony formation assay; type: cell-based; procedure, shortened: as §1
[22] = tested on: MC-38; test: Cytotoxicity against mouse C38 cells assessed as zone units at 11.6 mg/mL by disk diffusion soft agar colony formation assay; type: functional; procedure, shortened: as §1
[23] = Cytotoxicity against human H116 cells assessed as zone units at 11.6 mg/mL by disk diffusion soft agar colony formation assay; type: functional; procedure, shortened: as §1
[24] = Cytotoxicity against mouse CFU-GM cells assessed as zone units at 6.8 mg/mL by disk diffusion soft agar colony formation assay; type: cell-based; procedure, shortened: as §1
[25] = tested on: L1210; test: Cytotoxicity against mouse L1210 cells assessed as zone units at 6.8 mg/mL by disk diffusion soft agar colony formation assay; type: functional; procedure, shortened: as §1
[26] = Cytotoxicity against human H116 cells assessed as zone units at 6.8 mg/mL by disk diffusion soft agar colony formation assay; type: functional; procedure, shortened: as §1
[27] = Cytotoxicity against human H125 cells assessed as zone units at 6.8 mg/mL by disk diffusion soft agar colony formation assay; type: functional; procedure, shortened: as §1
[28] = tested on: MC-38; test: Cytotoxicity against mouse C38 cells assessed as zone units at 6.8 mg/mL by disk diffusion soft agar colony formation assay; type: functional; procedure, shortened: as §1

Structure (SMILES): COC1=CC(=O)[C@]2(C)O[C@@]23CC(C)OC13O (stereo partly drawn) [(+)-EPOXYSERINONE B]
- Activity [1]: 250 Zone units
- Activity [2]: 200 Zone units
- Activity [3]: 400 Zone units
- IC50 [4]: > 10 µg/mL
- Activity [5]: 400 Zone units
- Activity [6]: 50 Zone units

Structure (SMILES): COC1=CC(=O)C(C)=C(CC(C)=O)C1=O [ANSERINONE A]
- Activity [7]: 50 Zone units
- Activity [8]: 150 Zone units
- IC50 [4]: 2.22 µg/mL (≈ 10.7 µM)
- Activity [9]: 50 Zone units
- Activity [10]: 300 Zone units
- Activity [11]: 300 Zone units

Structure (SMILES): COC1=CC(=O)C(C)=C(C[C@H](C)OC=O)C1=O [(+)-FORMYLANSERINONE B]
- Activity [12]: 350 Zone units
- Activity [13]: 250 Zone units
- Activity [14]: 600 Zone units
- Activity [15]: 400 Zone units
- Activity [16]: 550 Zone units
- IC50 [4]: 2.9 µg/mL (≈ 12.2 µM)
- Activity [17]: 550 Zone units

Structure (SMILES): COC1=CC(=O)C(C)=C(C[C@H](C)O)C1=O [ANSERINONE B]
- Activity [18]: 400 Zone units
- Activity [19]: 700 Zone units
- Activity [20]: 650 Zone units
- Activity [21]: 650 Zone units
- IC50 [4]: 3.6 µg/mL (≈ 17.1 µM)
- Activity [22]: 400 Zone units
- Activity [23]: 400 Zone units

Structure (SMILES): COC1=CC(=O)[C@]2(C)O[C@@]23C[C@@H](C)O[C@@]13O
- Activity [24]: 0 Zone units
- Activity [25]: 50 Zone units
- Activity [26]: 0 Zone units
- IC50 [4]: > 10 µg/mL
- Activity [27]: 0 Zone units
- Activity [28]: 200 Zone units
